Measurements as given in PMC6641930 (ACS Omega, 2017).
Values joined by “and” are separate entries in the source; they are usually repeats but may differ in a detail not shown here. Equal values may be shown once.

Assays:
TTR fibrils [1] = molecular target: T1, TTR fibrils (Homo sapiens, UniProt P02766); test: Titration of TTR fibrils on a fixed probe concentration; format: binding
In short: (§1)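 Fibrils (0–20 μM, monomer basis) are titrated onto fixed probe: 1 μM, or 0.5 μM for Aβ1-42 fibrils. Buffers are pH 3.0 for TTR, insulin and lysozyme, and PBS pH 7.5 for Aβ1-42 (10 μM, 37 °C, 24 h quiescent). Samples equilibrate 30 min at room temperature. Excitation 330 nm, emission 350–700 nm. Kd comes from a one-site nonlinear fit with fixed Bmax correcting for unbound probe. SD is from two independent binding series.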

insulin fibrils [2] = molecular target: T2, insulin fibrils (Bos taurus, UniProt P01317); test: Titration of insulin fibrils on a fixed probe concentration; format: binding, Bovine
In short: as §1

lysozyme fibrils [3] = molecular target: T3, lysozyme fibrils (Gallus gallus, UniProt P00698); test: Titration of lysozyme fibrils on a fixed probe concentration; format: binding, chicken
In short: as §1

Aβ1-42 fibrils [4] = molecular target: T4, Aβ1-42 fibrils (Homo sapiens, UniProt P05067); test: Titration of Aβ1-42 fibrils on a fixed probe concentration; format: binding
In short: as §1

native TTR [5] = molecular target: T5, native TTR (Homo sapiens, UniProt P02766); test: Saturation binding of native TTR to probe
TTR fibrils [6] = molecular target: T1, TTR fibrils; test: Fluorescence emission of probe bound to TTR fibrils; format: binding; conditions: 5 μM fibrils + 1 μM probe; pH 3.0; excitation 330 nm
In short: (§2)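 Fibrils made from pH 3.0 (TTR: purified WT TTR in 50 mM NaAc/100 mM NaCl; bovine insulin or hen lysozyme: 200 μM in 25 mM HCl pH 1.6 at 65 °C, then dialysed into NaAc/NaCl pH 3.0). 1.0 μM probe from DMSO stock mixed with 5 μM fibrils (monomer basis) in HOAc/NaAc pH 3.0. Excitation 330 nm, emission 350–600 nm. Fold increase taken relative to free probe in buffer.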

insulin fibrils [7] = molecular target: T2, insulin fibrils; test: Fluorescence emission of probe bound to insulin fibrils; format: binding, Bovine; conditions: pH 3.0
In short: as §2

lysozyme fibrils [8] = molecular target: T3, lysozyme fibrils; test: Fluorescence emission of probe bound to lysozyme fibrils; format: binding, chicken; conditions: pH 3.0
In short: as §2

Aβ1-42 fibrils [9] = molecular target: T4, Aβ1-42 fibrils; test: Fluorescence emission of probe bound to Aβ1-42 fibrils; format: binding; conditions: PBS buffer pH 7.5
In short: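 Recombinant Aβ1-42 (extra N-terminal Met), solubilised in 6 M GuHCl and gel-filtered into PBS pH 7.5. […] Probe (1.0 μM, from DMSO stock) mixed with 5 μM fibrils or freshly dissolved monomer (monomer basis) in PBS pH 7.5. Emission spectra at 330 nm excitation, identical settings.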

native TTR [10] = molecular target: T5, native TTR; test: Fluorescence emission of probe with native TTR; format: binding; conditions: 5 μM native TTR + 1 μM probe
In short: (§3)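 Probe (1.0 μM final, from DMSO stock) is read free in buffer or with 5 μM native protein (monomer basis). Buffers are HOAc/NaAc pH 3.0 or PBS pH 7.5. Aβ1-42 is recombinant with an extra N-terminal Met, freshly gel-filtered monomer in PBS pH 7.5. Spectra are recorded at 330 nm excitation, 350–600 nm emission, with identical instrument settings.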

native Aβ1-42 = native Aβ1-42 (Homo sapiens, UniProt P05067); test: Fluorescence emission of probe with freshly dissolved native Aβ1-42; format: binding; conditions: 5 μM native Aβ1-42 + 1 μM probe; PBS buffer
In short: as §3

[11] = UV-vis absorption and fluorescence spectra in methanol; format: physicochemical
In short: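 Absorption is read in methanol in a 1 cm quartz cuvette at room temperature, at 20 μM and at four concentrations (50–5 μM, or 10–2 μM for one probe) for ε. Fluorescence of 20 μM probe in methanol uses 330 nm excitation, 350–600 nm emission and 1 nm resolution.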

Fluorescence lifetime = format: physicochemical; conditions: A: degassed methanol, [probe] = 5 μM
In short: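 TCSPC decays of 5 μM probe in argon-degassed methanol, excited at 337 nm and monitored at each emission maximum at room temperature. Instrument response is determined with a fibril solution. Decays are fitted to a sum of exponentials, with fit quality judged by χ2, residual distribution and residual autocorrelation. Average lifetime is calculated from amplitudes and lifetimes. Lifetime uncertainty is within 10%.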

Aβ1-42 fibrils [12] = molecular target: T4, Aβ1-42 fibrils; test: Fluorescence lifetime
In short: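 Time-correlated single photon counting on 5 μM probe with 20 μM Aβ1-42 fibrils (monomer basis) in PBS pH 7.5 at 25 °C, not degassed. Excitation 337 nm; decay recorded at the bound-probe emission maximum. Instrument response is measured with fibril solution. Multi-exponential fits are judged by χ2 and residuals. Uncertainty is within 10%.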

[13] = Emission maximum of free probe in buffer; format: physicochemical; conditions: HOAc/NaOAc buffer pH 3.0 or PBS buffer pH 7.5
In short: as §3

[14] = 5 μM fibrils (monomer basis) + 1 μM probe, versus free probe
[15] = 5 μM fibrils + 1 μM probe, excitation 330 nm
[16] = B: bound to Aβ1-42 fibrils in PBS buffer
[17] = B: bound to Aβ1-42 fibrils in PBS buffer, [probe] = 5 μM, [fibrils] = 20 μM

T4 sequence (P05067 672-713): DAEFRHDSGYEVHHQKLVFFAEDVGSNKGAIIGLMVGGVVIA
T2 sequence (P01317 25-54 limits assumed): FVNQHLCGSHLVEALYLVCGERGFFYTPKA
T2 sequence (P01317 85-105 limits assumed): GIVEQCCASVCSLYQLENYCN
T3 sequence (P00698 19-147): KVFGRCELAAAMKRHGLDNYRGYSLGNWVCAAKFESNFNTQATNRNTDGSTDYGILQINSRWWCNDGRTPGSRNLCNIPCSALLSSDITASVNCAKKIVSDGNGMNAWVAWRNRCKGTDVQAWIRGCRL
Sequence of native Aβ1-42 (P05067 672-713): as the sequence (P05067 672-713) above

Oc1ccc(/C=C/c2cc3ccc4cccc5ccc(c2)c3c45)cc1O [Compound 5, (E)-4-(2-(pyren-2-yl)vinyl)benzene-1,2-diol]
Kd (TTR fibrils [1]): 6000 ± 300 nM
Kd (insulin fibrils [2]): 2300 ± 400 nM
Kd (lysozyme fibrils [3]): 1600 ± 300 nM
Kd (Aβ1-42 fibrils [4]): 1300 ± 100 nM
Kd (native TTR [5]): 200 ± 10 nM
λem2: emission maxima of probe bound to TTR fibrils (TTR fibrils [6]): 420 nm and 445 nm and 475 nm
Int: fold increase in fluorescence intensity upon binding to insulin fibrils (insulin fibrils [7]; [14]): 23.2 fold
λem2: emission maxima of probe bound to insulin fibrils (insulin fibrils [7]; [15]): 420 nm and 445 nm and 475 nm
Int: fold increase in fluorescence intensity upon binding to lysozyme fibrils (lysozyme fibrils [8]; [14]): 8.9 fold
λem2: emission maxima of probe bound to lysozyme fibrils (lysozyme fibrils [8]; [15]): 420 nm
Int: fold increase in fluorescence intensity upon binding to Aβ1-42 fibrils (Aβ1-42 fibrils [9]; [14]): 11.1 fold
λem2: emission maxima of probe bound to Aβ1-42 fibrils (Aβ1-42 fibrils [9]; [15]): ~421 nm
emission peaks of probe bound to native TTR (native TTR [10]; excitation 330 nm): 420 nm and 445 nm and 475 nm
fluorescence intensity increase upon binding to native TTR (native TTR [10]; versus probe in buffer): 15.8 fold
fluorescence / binding with freshly prepared native Aβ1-42 (native Aβ1-42): Neither 2, 4, or 5 fluoresced appreciably
Stokes shift [11]: 78 nm
λmax (abs) [11]: 337 nm
λmax (em) ([11]; excitation 330 nm, [probe] = 20 μM): 415 nm
ε ([11]; four concentrations): 47 668 L·M^–1 cm^–1
α1 (normalized pre-exponential factor) (Fluorescence lifetime): 0.77
α2 (normalized pre-exponential factor) (Fluorescence lifetime): 0.23
λem1 (emission wavelength of decay) (Fluorescence lifetime): 425 nm
τ2 (Fluorescence lifetime): 29.30 ns
τavg (average fluorescence lifetime) (Fluorescence lifetime): 19.11 ns
α1 (normalized pre-exponential factor) (Aβ1-42 fibrils [12]; [16]): 0.11
α2 (normalized pre-exponential factor) (Aβ1-42 fibrils [12]; [16]): 0.42
α3 (normalized pre-exponential factor) (Aβ1-42 fibrils [12]; [16]): 0.47
τ2 (Aβ1-42 fibrils [12]; [16]): 8.89 ns
τ3 (Aβ1-42 fibrils [12]; [16]): 34.70 ns
τavg (average fluorescence lifetime) (Aβ1-42 fibrils [12]; B: bound to Aβ1-42 fibrils in PBS buffer pH 7.5, [probe] = 5 μM, [fibrils] = 20 μM): 29.8 ns and 29.76 ns
λem1 (emission wavelength of decay) (Aβ1-42 fibrils [12]; [17]): 430 nm
τ1 (Aβ1-42 fibrils [12]; [17]): 0.83 ns
λem1: emission maxima of probes in buffer [13]: 420 nm
